Bioassay records: PubChem, several laboratories
Shown are actives, neighbours in structure and some others; about 1.9% of the full set was active somewhere.
Rtt109 HAT inh: inhibitors of Candida albicans Rtt109/Vps75 histone acetyltransferase. Q5AAJ8. purified Rtt109/Vps75, ThioGlo CoA-SH fluorescence, 4 h. inhibition, % at 34.9 µM. 330,000 tested, 0.16% active. AID 540336;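 active = inhibition of at least 50% in every replicate; inconclusive = best replicate reaches 50% inhibition but some replicates fall short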
ARFGAP1 inhibitor: rat ARFGAP1 inhibition; inhibition, % at 16.5 µM; Arfgap1-stimulated ARF1 GTP hydrolysis, GDP FP detection; Q62848; 360,000 tested, 0.26% active;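 active = inhibition above a per-plate limit, mean inhibition of low control wells plus 3 SD, cut at about 25% in these data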;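 note: 0% = DMSO wells with enzyme and 100% = wells lacking Arfgap1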
Target sequence (Q62848 1-136 limits assumed): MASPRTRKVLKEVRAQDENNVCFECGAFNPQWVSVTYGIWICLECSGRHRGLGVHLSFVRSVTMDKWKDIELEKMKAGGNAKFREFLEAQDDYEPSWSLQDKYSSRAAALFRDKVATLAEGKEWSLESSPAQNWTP
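material = rat Arfgap1 catalytic domain, aa 1-136 | also added = human ARF1(Δ1-17)-GTP substrate | compound dosing = one concentration, 16.5 µM, DMSO 1.26% | times = GTP hydrolysis reaction 2 h at 25 °C | measured by = FP, GDP Alexa 633 tracer displaced from anti-GDP antibody, 620/688 nm | evaluation = percent inhibition of Arfgap1-stimulated GTP hydrolysis | replication = single well per compound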
FGF22 binding: shifts melting point of recombinant human FGF22; recombinant FGF22 thermal shift, SYPRO orange fluorescence; percent of sucrose octasulfate shift, DMSO zero; activity (Tm shift, normalised), % at 9.99 µM; 340,000 tested, 1.5% active; AID 651658;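 active = mean Tm shift, scaled 0 neutral to 100 positive control, at about 1.3% or above, every replicate too, limit read from the data; inconclusive = no clear call, values can overlap the other calls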
ASAP1 GAP inh: inhibitors of human ASAP1 ArfGAP activity; Q9ULH1; ASAP1-stimulated ARF1 GTP hydrolysis, GDP FP detection; inhibition, % at 16.5 µM; 360,000 tested, 0.19% active; AID 624377; in the data active = inhibition above about 25%;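 note: 0% = vehicle with enzyme and substrate and 100% = no enzyme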
Target sequence (Q9ULH1 325-724 limits assumed): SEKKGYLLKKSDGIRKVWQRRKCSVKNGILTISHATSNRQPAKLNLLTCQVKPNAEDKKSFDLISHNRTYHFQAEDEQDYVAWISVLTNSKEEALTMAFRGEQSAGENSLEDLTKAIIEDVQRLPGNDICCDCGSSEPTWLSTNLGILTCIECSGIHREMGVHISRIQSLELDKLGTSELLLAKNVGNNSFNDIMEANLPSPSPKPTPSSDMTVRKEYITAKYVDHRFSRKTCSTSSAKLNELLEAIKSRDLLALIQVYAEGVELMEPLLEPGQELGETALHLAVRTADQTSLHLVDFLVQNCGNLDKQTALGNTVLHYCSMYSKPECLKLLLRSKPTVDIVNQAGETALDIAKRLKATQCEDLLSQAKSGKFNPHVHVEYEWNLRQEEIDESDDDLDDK
Efflux pump mplx: inhibitors of Candida antifungal efflux pumps expressed in yeast. inhibition, % at 10 µM. 330,000 tested, 0.44% active. S. cerevisiae Candida pump triplex, Nile Red efflux. AID 485275;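 active = plate passing quality check with inhibition over a set limit, or well fluorescence over plate mean plus 4 SD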;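 note: Nile Red retained in pooled yeast measured as flow cytometry median fluorescence; 0% = buffer negative control and 100% = Enniatin B positive control; higher means more Nile Red kept so more efflux inhibition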
ASAP1 GAP conf: confirmation of human ASAP1 inhibitors; shares compounds with ASAP1 GAP inh; ASAP1-stimulated Arf1 GTPase, GDP fluorescence polarization; inhibition, % at 16.5 µM; 620 tested, 37% active; AID 624431;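 active = mean inhibition over triplicates exceeds the hit threshold derived for the earlier primary screening run, cut at about 25% in these data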
ARFGAP1 inh conf: confirmation of rat ARFGAP1 inhibitors. ARFGAP1-stimulated ARF1 GTP hydrolysis, GDP tracer FP. inhibition, % at 16.5 µM. AID 651608. 890 tested, 30% active. shares compounds with ARFGAP1 inhibitor;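 active = average inhibition over triplicates above the hit cutoff set in the earlier primary screen, cut at about 25% in these data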;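 note: 0% = Arfgap1 plus ARF1-GTP with DMSO and 100% = wells lacking Arfgap1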
* = called active by the depositor; ? = inconclusive; · = no result shown.

SMILES	Rtt109 HAT inh	ARFGAP1 inhibitor	FGF22 binding	ASAP1 GAP inh	Efflux pump mplx	ASAP1 GAP conf	ARFGAP1 inh conf
COc1ccc(/C=N/NC(=O)c2nonc2N)cc1OC	-11	15	0	-6	0	·	·
COC(=O)Cn1cc(/C=N/NC(=O)COc2cccc3cccnc23)c2ccccc21	-5	29*	0	36*	-1	34*	31*
Cc1csc(Nc2ccccc2)[n+]1C	0	16	0	-6	0	·	·
CO[C@H]1CN(C)C(=O)c2ccc(NC(=O)Nc3cccc(F)c3)cc2OC[C@@H](C)N(C(=O)Nc2c(C)noc2C)C[C@H]1C	·	·	0	·	·	·	·
C=CCNc1nc(NCCCN2CCCC2=O)c2sc(-c3ccccc3)cc2n1	·	60*	0	38*	·	14	20
Cc1nc(Cl)c(C(=O)NC(=O)NCc2ccccc2)c(C)c1Cl	2	6	·	4	0	·	·
COc1ccccc1Nc1cc2cc(Br)ccc2c(=O)[nH]1	-9	31*	0	39*	0	34*	22
O=c1c2cc(F)ccc2sn1-c1ccc(F)cc1	?	·	·	·	0	·	·
COc1ccc(/C=C2\C(=O)NC(=O)c3ccccc32)cc1OC	0	33*	1	44*	·	41*	19
CCOC(=O)c1c(C)sc2c1N(C(=O)CN1CCOCC1)c1cc(Cl)ccc1S2	33	2	·	-7	0	·	·
Cc1ccc(Cl)cc1NC(=O)CN1C(=O)NC2(CCCCCC2)C1=O	18	-2	0	1	0	·	·
Cc1ccc(SCCC(=O)NC2CC2)cc1	-1	-12	0	-3	0	·	·
CC(=O)c1ccc(NC2=C(N3CCOCC3)C(=O)c3ccccc3C2=O)cc1	-41	25*	·	27*	0	13	1
COc1cc(/C=N/NC(=O)c2ccc(O)cc2)ccc1OCC(=O)Nc1cccc([N+](=O)[O-])c1	-2	71*	0	30*	0	42*	75*
COc1ccc(OC)c(Nc2cc3ccccc3c(=O)[nH]2)c1	5	27*	-1	30*	0	16	17
Cc1ccc2nc(SCC(=O)Nc3ccc(F)cc3F)[nH]c2c1	·	6	·	27*	0	5	·
COC(=O)c1ccc(NC(=O)c2ccc(NC(=O)c3ccco3)cc2)cc1	-17	39*	0	26*	11*	38*	52*
O=C(N/N=C/c1cccnc1)c1cc2c(ccc3ccccc32)o1	2	25	·	28*	0	55*	·
c1ccc(N2CCN(c3ncccn3)CC2)cc1	19	-2	·	13	0	·	·
Cc1c(O)ccc2c(CN3CCN(C/C=C/c4ccccc4)CC3)cc(=O)oc12	-66	3	0	-4	0	·	·
C=CCc1c(C)nc(-c2ccccc2)nc1Nc1ccc(O)cc1	17	11	·	8	0	·	·
COc1cc(/C=N\NC(=O)c2ccc(C)nc2)ccc1OC(=O)c1ccc2c(c1)OCO2	-6	29*	·	29*	1	38*	75*
C=CCN(CC=C)CCCOc1ccc(C)cc1OC	·	46*	0	51*	0	0	-7
O=C(NCCCn1ccnc1)/C(=C/c1ccco1)NC(=O)c1ccco1	25	9	0	5	0	·	·
O=C(NC1(O)C(=O)c2ccccc2C1=O)c1ccccc1	0	37*	·	53*	0	21	3
SMILES	Rtt109 HAT inh	ARFGAP1 inhibitor	FGF22 binding	ASAP1 GAP inh	Efflux pump mplx	ASAP1 GAP conf	ARFGAP1 inh conf
Cc1ccc2nc(SCC(=O)Nc3ccc(Br)cc3)nc(=O)n2c1	5	20	0	-3	0	·	·
COc1ccc(/C=N/Nc2cc(C)nc3ccc(OC)cc23)c(OC)c1	7	33*	0	43*	0	93*	93*
CC(=O)Nc1ccc(C(=O)Nc2nc(-c3cccnc3)cs2)cc1	12	26*	43*	29*	0	52*	39*
CCN1C(=O)CC(SC2CC(=O)N(CC)C2=O)C1=O (stereo unspecified)	-4	10	0	-5	·	·	·
Cc1ccnc2c1NC(=O)c1cccnc1N2C1CC1	4	4	0	7	0	·	·
CC1=[N+](C)c2ccc3ccccc3c2C1(C)C	·	31*	0	26*	0	22	18
Cc1cc(/C=C2\NC(=S)N(C)C2=O)ccc1N1CCCC1	5	-2	0	-8	0	·	·
Cc1ccc(OCCN2C(=O)OC(C)(C)C2(C)O)cc1 (stereo unspecified)	·	-4	·	-5	0	·	·
COc1cc2oc3ccc(C#Cc4ccccn4)cc3c(=O)c2cc1OC	-1	-6	0	31*	1	40*	·
CCOC(=O)c1sc(NC(=O)Nc2ccccc2Cl)cc1C	-31	11	·	21	0	·	·
CNC(=O)/C(C#N)=C/c1c(N2CC(C)OC(C)C2)nc2ccccn2c1=O (stereo unspecified)	-28	3	0	-10	0	·	·
CCn1c(=O)c2ccccc2n(Cc2cccc(C)c2)c1=O	15	-12	0	-8	0	·	·
Clc1ccc(Cn2cc(/C=N/n3cnnc3)c3ccccc32)c(Cl)c1	-1	60*	·	44*	0	51*	77*
Clc1cccc(Cl)c1CON/C=N/c1ncnc2sccc12	-8	86*	·	93*	0	67*	66*
Cc1ccc(NC(=O)CCNC(=O)c2ccccc2)cc1F	-7	-2	0	2	0	·	·
Cc1ccc(NC(=O)CN(C)CC(=O)N(CC(C)C)c2c(N)n(CC(C)C)c(=O)[nH]c2=O)c(C)c1	3	0	0	-11	0	·	·
Cc1cc(C(=O)CN2c3cccc4cccc(c34)S2(=O)=O)c(C)n1C	1	11	0	11	0	·	·
O=C(C[C@@H]1CC[C@H]2[C@@H](COC[C@H](O)CN2CC2CCOCC2)O1)NCC1CCCCC1	·	·	0	·	·	·	·
CCN1CCN(Cc2ccc(NC(=O)c3cc(NC(=O)c4cncc(-c5ccc(C#N)cc5)c4)cc(OC)c3)cc2C(F)(F)F)CC1	-5	67*	0	57*	·	75*	108*
O=C(Nc1ncc2c(n1)-c1ccccc1CC2)C1CC1	-6	8	0	-11	0	·	·
Cc1[nH][nH]c(=O)c1C(c1ccc(-c2cccc(C(=O)O)c2)o1)c1c(C)[nH][nH]c1=O	?	31*	-1	26*	0	-3	-10
COc1ccc2c3c([nH]c2c1)[C@H](CO)N(C(=O)NC(C)C)CC31CN(C(=O)c2ccncc2)C1	·	·	0	·	·	·	·
